Results published in ChEMBL document CHEMBL1158389, “Highly twisted adamantyl arotinoids: synthesis, antiproliferative effects and RXR transactivation profiles” (Eur J Med Chem, 2009).
Activity calls are given as the source filed them. The rule behind the calls is not given here.

Columns and labels:
Jurkat [1] = assay: Induction of apoptosis in human Jurkat T cells assessed as induction of DEVDase activity at 4 uM after 4 hrs by fluorescence assay; assay type: functional, cell-based
Outline: (§1)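 Jurkat cells (40,000/well, 10^6 cells/mL, RPMI with 0.5% FBS) were treated for 4 h; controls got 0.1% DMSO. Lysis was in CE buffer (PIPES pH 7, NP-40, cytochalasin B, protease inhibitors) for 30 min at 4 °C. Lysates were mixed with 2x caspase buffer (HEPES pH 7.4, CHAPS, sucrose) holding 100 μM Ac-DEVD-AFC and incubated at 37 °C for 30 min. AFC was read every 2 min, ex 390/em 510 nm.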

[2] = biological target: T1, Retinoic acid receptor beta (Homo sapiens) (UniProt P10826); assay: Transactivation of Gal4-LBD fused human RARbeta (169 to 448) transfected in african green monkey CV1 cells assessed as luciferase activity at 2 uM after 6 hrs by Dual-light chemiluminescent assay; assay type: cell-based; settings: CV-1
T1 sequence (whole entry): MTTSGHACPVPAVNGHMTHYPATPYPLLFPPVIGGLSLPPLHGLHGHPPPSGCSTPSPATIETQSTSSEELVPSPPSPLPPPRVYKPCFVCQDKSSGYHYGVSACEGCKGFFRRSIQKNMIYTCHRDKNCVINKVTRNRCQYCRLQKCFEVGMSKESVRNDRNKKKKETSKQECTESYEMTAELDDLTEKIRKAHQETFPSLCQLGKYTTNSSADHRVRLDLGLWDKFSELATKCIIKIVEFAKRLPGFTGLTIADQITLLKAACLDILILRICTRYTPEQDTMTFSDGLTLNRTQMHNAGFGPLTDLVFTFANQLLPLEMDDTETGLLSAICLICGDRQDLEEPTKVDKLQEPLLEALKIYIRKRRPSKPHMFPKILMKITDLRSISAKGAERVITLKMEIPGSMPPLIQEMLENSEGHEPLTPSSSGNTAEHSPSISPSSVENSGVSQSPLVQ
Outline: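 Transfected CV-1 cells carried Gal4-LBD constructs: hRARα 156–462, hRARβ 169–448, hRARγ 178–454 or mRXRα 218–467. Transfection used 10 ng Gal4-LBD, 100 ng UAS-luciferase and 25 ng β-gal vector. After 16 h the medium was changed to 5% charcoal-treated FBS. Cells were stimulated with 2 μM analog for 6 h (RARα, RARβ, RXRα) or 20 h (RARγ). Reference agonists were 1 μM atRA (RARα) and 1 μM 9cRA (RXRα). Luciferase and β-galactosidase were read by chemiluminescence.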

T47D = assay: Antiproliferative activity against human T47D cells at 4 uM after 48 hrs by MTT assay; assay type: functional
Outline: (§2)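 Epithelial cancer lines came from ATCC and were seeded the day before in complete medium: PC-3, SkOV3 and A549 at 3,000/well; MiaPaCa-2 and BxPC-3 at 4,000; T-47D and MDA-MB-468 at 5,000. Medium was switched to 0.5% FBS just before exposure to 4 μM. Read-out was MTT (4 h, 37 °C), SDS/HCl solubilisation, A595 minus cell-free blank. Growth inhibition was taken versus DMSO (≤0.1% v/v) controls, ≥2 experiments in triplicate.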

A549 = assay: Antiproliferative activity against human A549 cells at 4 uM after 72 hrs by MTT assay; assay type: functional; settings: A549, 72 h; outline: as §2
Jurkat [3] = assay: Induction of apoptosis in human Jurkat T cells assessed as induction of DEVDase activity at 1 uM after 4 hrs by fluorescence assay; assay type: functional, cell-based; outline: as §1
MDA-MB-468 = assay: Antiproliferative activity against human MDA-MB-468 cells at 4 uM after 48 hrs by MTT assay; assay type: functional; settings: MDA-MB-468, 48 h; outline: as §2
PC-3 = assay: Antiproliferative activity against human PC3 cells at 4 uM after 48 hrs by MTT assay; assay type: functional; settings: PC-3, 48 h; outline: as §2
Jurkat [4] = assay: Antiproliferative activity against human Jurkat T cells after 48 hrs by MTT assay
[5] = biological target: T2, Retinoic acid receptor alpha (Homo sapiens) (UniProt P10276); assay: Transactivation of Gal4-LBD fused human RARalpha (156 to 454) transfected in african green monkey CV1 cells assessed as luciferase activity at 2 uM after 6 hrs by Dual-light chemiluminescent assay; assay type: cell-based; settings: CV-1
T2 sequence (whole entry): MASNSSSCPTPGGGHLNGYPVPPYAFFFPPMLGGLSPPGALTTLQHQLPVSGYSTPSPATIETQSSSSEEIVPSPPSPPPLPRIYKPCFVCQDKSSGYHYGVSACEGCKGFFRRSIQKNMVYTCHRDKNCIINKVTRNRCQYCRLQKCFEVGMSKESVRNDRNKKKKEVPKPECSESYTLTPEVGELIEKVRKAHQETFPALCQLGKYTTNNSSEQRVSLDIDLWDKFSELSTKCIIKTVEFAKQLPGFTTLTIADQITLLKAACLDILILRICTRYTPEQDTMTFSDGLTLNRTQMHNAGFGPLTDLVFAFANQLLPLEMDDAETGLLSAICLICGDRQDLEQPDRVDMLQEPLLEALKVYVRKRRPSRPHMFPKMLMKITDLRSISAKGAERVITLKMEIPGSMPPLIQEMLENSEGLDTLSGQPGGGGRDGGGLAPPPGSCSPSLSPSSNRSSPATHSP

SK-OV-3 = assay: Antiproliferative activity against human SKOV3 cells at 4 uM after 48 hrs by MTT assay; assay type: functional; settings: SK-OV-3, 48 h; outline: as §2
BXPC-3 = assay: Antiproliferative activity against human BxPC3 cells at 4 uM after 48 hrs by MTT assay; assay type: functional; settings: BXPC-3, 48 h; outline: as §2
MIA PaCa-2 = assay: Antiproliferative activity against human MIAPaCa2 cells at 4 uM after 48 hrs by MTT assay; assay type: functional; settings: MIA PaCa-2, 48 h; outline: as §2
[6] = biological target: T1, Retinoic acid receptor beta (Homo sapiens); assay: Inhibition of transactivation activity of Gal4-LBD fused human RARbeta (169 to 448) transfected in atRA-stimulated african green monkey CV1 cells at 4 uM after 6 hrs by Dual-light chemiluminescent assay; assay type: cell-based; settings: CV-1
Outline: (§3)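 Gal4 DBD (1–147) was fused to hRARα (156–462) or hRARβ (169–448) LBD. CV-1 cells (20,000/well) were co-transfected with 10 ng Gal4-LBD, 100 ng UAS-luciferase and 25 ng β-gal vector. After 16 h the medium was replaced with medium containing 5% charcoal-treated FBS. Cells got atRA plus test compound at 10-, 40- or 200-fold excess (0.2, 0.8, 4 μM) for 6 h. Luciferase and β-galactosidase were read by chemiluminescence.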

Jurkat [7] = assay: Antiproliferative activity against human Jurkat T cells at 62.5 nM after 48 hrs by MTT assay; assay type: functional, cell-based
Outline: (§4)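 Jurkat T cells were resuspended at 10^5 cells/mL in RPMI with 0.5% FBS (10,000/well) and seeded immediately before dosing at 62.5 nM–2 μM for two days. Viability was read by MTT (4 h, 37 °C), formazan dissolved in 10% SDS/10 mM HCl, A595 with cell-free background subtracted. Values are relative to DMSO controls (≤0.1% v/v); at least two experiments in triplicate.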

[8] = biological target: T2, Retinoic acid receptor alpha (Homo sapiens); assay: Inhibition of transactivation activity of Gal4-LBD fused human RARalpha (156 to 454) transfected in atRA-stimulated african green monkey CV1 cells at 0.2 uM after 6 hrs by Dual-light chemiluminescent assay; assay type: cell-based; outline: as §3
Jurkat [9] = assay: Antiproliferative activity against human Jurkat T cells at 2 uM after 48 hrs by MTT assay; assay type: functional, cell-based; outline: as §4
[10] = biological target: T3, Retinoic acid receptor gamma (Homo sapiens) (UniProt P13631); assay: Inhibition of transactivation activity of Gal4-LBD fused human RARgamma (178 to 454) transfected in atRA-stimulated african green monkey CV1 cells at 4 uM after 20 hrs by Dual-light chemiluminescent assay; settings: CV-1
T3 sequence (whole entry): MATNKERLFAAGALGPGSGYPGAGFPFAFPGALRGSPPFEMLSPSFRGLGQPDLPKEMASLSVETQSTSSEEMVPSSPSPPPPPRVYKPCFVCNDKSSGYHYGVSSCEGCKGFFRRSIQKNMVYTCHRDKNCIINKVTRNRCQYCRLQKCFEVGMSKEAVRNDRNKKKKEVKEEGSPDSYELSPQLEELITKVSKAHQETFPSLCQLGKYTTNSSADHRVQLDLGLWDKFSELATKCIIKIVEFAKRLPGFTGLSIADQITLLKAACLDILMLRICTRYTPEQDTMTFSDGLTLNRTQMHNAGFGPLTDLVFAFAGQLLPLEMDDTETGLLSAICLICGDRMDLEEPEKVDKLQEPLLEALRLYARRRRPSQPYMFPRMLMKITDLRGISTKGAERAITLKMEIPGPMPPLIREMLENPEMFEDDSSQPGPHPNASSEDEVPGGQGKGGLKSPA

[11] = biological target: T4, Retinoic acid receptor RXR-alpha (Mus musculus, UniProt P28700); assay: Transactivation of Gal4-LBD fused mouse RXRalpha (218 to 467) transfected in african green monkey CV1 cells assessed as luciferase activity at after 6 hrs by Dual-light chemiluminescent assay; assay type: cell-based, CV-1
T4 sequence (P28700 whole entry): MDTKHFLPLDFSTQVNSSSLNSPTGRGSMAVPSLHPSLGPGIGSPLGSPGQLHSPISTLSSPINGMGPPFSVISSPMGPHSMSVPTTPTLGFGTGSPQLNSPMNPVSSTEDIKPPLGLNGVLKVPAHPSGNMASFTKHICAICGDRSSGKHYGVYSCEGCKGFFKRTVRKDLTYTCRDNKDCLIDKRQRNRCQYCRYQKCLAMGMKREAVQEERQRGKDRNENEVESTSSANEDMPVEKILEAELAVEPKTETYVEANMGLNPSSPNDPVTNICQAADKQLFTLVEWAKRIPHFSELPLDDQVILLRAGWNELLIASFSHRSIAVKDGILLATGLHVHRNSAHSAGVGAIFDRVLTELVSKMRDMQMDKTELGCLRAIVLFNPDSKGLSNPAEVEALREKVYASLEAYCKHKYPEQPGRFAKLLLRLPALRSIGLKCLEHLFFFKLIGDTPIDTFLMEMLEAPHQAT

[12] = biological target: T2, Retinoic acid receptor alpha (Homo sapiens); assay: Inhibition of transactivation activity of Gal4-LBD fused human RARalpha (156 to 454) transfected in atRA-stimulated african green monkey CV1 cells at 4 uM after 6 hrs by Dual-light chemiluminescent assay; assay type: cell-based; settings: CV-1; outline: as §3

Structure (SMILES)	Activity [2]	IC50 (Jurkat [4])	Activity [5]	Activity [6]	inhibition ([8]; CV-1, 0.2 uM)	Activity [10]	EC50 [11]	inhibition ([8]; CV-1, 4 uM, in the assay text read “at 4 uM” for “at 0.2 uM”)	inhibition [12]	Activity (Jurkat [1])	inhibition at 4 µM (T47D)	inhibition at 4 µM (A549)	Activity (Jurkat [3])	inhibition at 4 µM (MDA-MB-468)	inhibition at 4 µM (PC-3)	inhibition at 4 µM (SK-OV-3)	inhibition at 4 µM (BXPC-3)	inhibition at 4 µM (MIA PaCa-2)	Activity (Jurkat [7])	Activity (Jurkat [9])
Cc1cc(O)c(C23CC4CC(CC(C4)C2)C3)cc1-c1ccc(CC(=O)O)cc1Cl	inactive	–	inactive	inactive	inactive	inactive	–	–	–	–	29.1%	15.9%	–	11.1%	66.7%	30.3%	49.2%	26.8%	inactive	Active
Cc1cc(O)c(C23CC4CC(CC(C4)C2)C3)cc1-c1ccc(/C=C/C(=O)O)cc1Cl	inactive	1410 nM	inactive	inactive	inactive	inactive	576 nM	–	–	–	24.2%	23.7%	–	24.9%	68.7%	65.1%	36%	26.3%	inactive	–
Cc1cc(O)c(C23CC4CC(CC(C4)C2)C3)cc1-c1ccc2cc(C(=O)O)ccc2c1Cl	inactive	435 nM	inactive	inactive	inactive	inactive	–	–	27%	–	55.8%	88.1%	Active	59.2%	97.7%	87%	94.7%	91.5%	–	–
COCCOCOc1cc(C)c(-c2ccc(/C=C/C(=O)O)cc2Cl)cc1C12CC3CC(CC(C3)C1)C2	inactive	1870 nM	inactive	inactive	inactive	inactive	600 nM	–	27%	–	29.1%	51.1%	–	42%	72%	80.1%	45.8%	63.3%	–	–

Continued by falling IC50 (Jurkat [4]), values first:

Activity [2]	IC50 (Jurkat [4])	Activity [5]	Activity [6]	inhibition ([8]; CV-1, 0.2 uM)	Activity [10]	EC50 [11]	inhibition ([8]; CV-1, 4 uM, in the assay text read “at 4 uM” for “at 0.2 uM”)	inhibition [12]	Structure (SMILES)	Activity (Jurkat [1])	inhibition at 4 µM (T47D)	inhibition at 4 µM (A549)	Activity (Jurkat [3])	inhibition at 4 µM (MDA-MB-468)	inhibition at 4 µM (PC-3)	inhibition at 4 µM (SK-OV-3)	inhibition at 4 µM (BXPC-3)	inhibition at 4 µM (MIA PaCa-2)	Activity (Jurkat [7])	Activity (Jurkat [9])
inactive	287 nM	inactive	Active	–	Active	–	90%	–	COCCOCOc1ccc(C(=O)/C=C/c2ccc(C(=O)O)cc2)cc1C12CC3CC(CC(C3)C1)C2	Active	50.6%	42.1%	Active	72.4%	92.1%	61.5%	96.6%	74.9%	–	–
inactive	82 nM	inactive	–	–	–	–	–	–	C/C(=C/c1ccc(C(=O)O)cc1)c1ccc(O)c(C23CC4CC(CC(C4)C2)C3)c1	Active	62.7%	79%	Active	76.7%	92.3%	67%	95.7%	76.1%	–	–
